ChEMBL document CHEMBL4842356, “Discovery, optimization, and target identification of novel coumarin derivatives as HIV-1 reverse transcriptase-associated ribonuclease H inhibitors” (Eur J Med Chem, 2021)

What was measured:
MT4 = test: Cytotoxicity against mock-infected human MT4 cells assessed as reduction in cell viability measured after 5 days by MTT assay; type: functional; conditions: MT4, 120 h, time 5 day
Summary of the method: (§1)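 MT-4 cells (exponentially growing, resuspended at 6 × 10⁵ cells/mL) were seeded onto serial five-fold compound dilutions and infected with 100–300 CCID₅₀ virus stock, or given medium only (mock). Viability was read by MTT at 540 and 690 nm five days after infection, using the median OD of three wells. EC₅₀ is 50% protection from viral cytopathicity. CC₅₀ is 50% loss of viability in mock-infected cells.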

[1] = molecular target: Human immunodeficiency virus type 1 reverse transcriptase (Human immunodeficiency virus 1, UniProt Q72547); test: Inhibition of wild type HIV1 Reverse transcriptase RNase H expressed in Escherichia coli using 5'-UUUUUUUUUAGGAUACAUAUGGUUAAAGU-3' oligonucleotide as substrate and DNA21P as primer in presence of [gamma32P]-ATP by PAGE analysis
Summary of the method: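 Wild-type HIV-1 BH10 RT was expressed in E. coli and purified. RNase H activity was measured on a 31-nt RNA, 5′-³²P-labelled, annealed to a 21-nt DNA (31T/21P). Cleaved substrate was quantified without inhibitor (5% DMSO) and with compound over 0.2–100 µM. IC₅₀ values were taken from dose-response curves.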

[2] = system: Human immunodeficiency virus 2; test: Antiviral activity against HIV2 ROD infected in human MT4 cells assessed as protection against virus-induced cytopathic effect incubated for 5 days by MTT assay; conditions: Human immunodeficiency virus 2, ISOLATE ROD, MT4, 120 h
[3] = molecular target: Human immunodeficiency virus type 1 reverse transcriptase (Human immunodeficiency virus 1) (UniProt Q72547); test: Inhibition of wild type HIV1 Reverse transcriptase RNase H expressed in Escherichia coli at 50 uM using 5'-UUUUUUUUUAGGAUACAUAUGGUUAAAGU-3' oligonucleotide as substrate and DNA21P as primer in presence of [gamma32P]-ATP by PAGE analysis relative to control
[4] = system: Human immunodeficiency virus 1; test: Antiviral activity against wild type HIV1 3B infected in human MT4 cells assessed as protection against virus-induced cytopathic effect incubated for 5 days by MTT assay; type: functional, organism-based; conditions: Human immunodeficiency virus 1, 3B, MT4, 120 h; summary of the method: as §1
[5] = molecular target: Human immunodeficiency virus type 1 reverse transcriptase (Human immunodeficiency virus 1) (UniProt Q72547); test: Inhibition of wild type HIV1 Reverse transcriptase RNase H expressed in Escherichia coli at 100 uM using 5'-UUUUUUUUUAGGAUACAUAUGGUUAAAGU-3' oligonucleotide as substrate and DNA21P as primer in presence of [gamma32P]-ATP by PAGE analysis relative to control

SMILES | CC50 (MT4) [µM] | IC50 [1] [µM] | EC50 [2] [µM] | inhibition [3] [%] | EC50 [4] [µM] | inhibition [5] [%]
O=C(NC1CCN(Cc2cccc(Cl)c2)CC1)c1cc2cc([N+](=O)[O-])c(O)c(O)c2oc1=O | 143 | > 50 | > 143 | < 10 | > 143 | 72.5
O=C(NC1CCN(Cc2cccc(Br)c2)CC1)c1cc2cc([N+](=O)[O-])c(O)c(O)c2oc1=O | 153 | > 50 | > 153 | 32.4 | > 153 | 57.4
Cc1c(O)c([N+](=O)[O-])cc2cc(C(=O)NC3CCN(Cc4ccc(C(N)=O)cc4)CC3)c(=O)oc12 | > 260 | > 50 | > 260 | 37.1 | 138 | 87.2
Cc1c(O)c([N+](=O)[O-])cc2cc(C(=O)NC3CCN(S(=O)(=O)N(C)C)CC3)c(=O)oc12 | 50.8 | – | > 50.8 | – | > 50.8 | –
Cc1c(O)c([N+](=O)[O-])cc2cc(C(=O)NC3CCN(Cc4ccc([N+](=O)[O-])cc4)CC3)c(=O)oc12 | > 264 | – | > 259 | – | 234 | –
O=C(NC1CCN(Cc2cccc(F)c2)CC1)c1cc2cc([N+](=O)[O-])c(O)c(O)c2oc1=O | > 220 | > 50 | > 220 | – | 210 | 57.7
Cc1c(O)c([N+](=O)[O-])cc2cc(C(=O)NC3CCN(Cc4cccc(Br)c4)CC3)c(=O)oc12 | 14.7 | > 50 | > 14.7 | < 10 | > 14.7 | 62.9
Cc1c(O)c([N+](=O)[O-])cc2cc(C(=O)Nc3ccc(F)cc3)c(=O)oc12 | 6.5 | – | > 6.5 | – | > 6.5 | –
COC(=O)c1cc(NC(=O)c2cc3cc([N+](=O)[O-])c(O)c(C)c3oc2=O)ccc1O | 182 | – | > 182 | – | > 182 | –
Cc1c(O)c([N+](=O)[O-])cc2cc(C(=O)NCc3ccc(F)cc3)c(=O)oc12 | 44 | – | > 44 | – | > 44 | –
Cc1c(O)c([N+](=O)[O-])cc2cc(C(=O)NCc3ccc(F)cc3Cl)c(=O)oc12 | 32.5 | – | > 32.5 | – | > 32.5 | –
O=C(NCc1ccccc1F)c1cc2cc([N+](=O)[O-])c(O)c(O)c2oc1=O | 259 | – | > 259 | – | > 259 | –
Cc1c(O)c([N+](=O)[O-])cc2cc(C(=O)NC3CCN(Cc4cccc(F)c4)CC3)c(=O)oc12 | 50.5 | 45.2 | > 50.5 | – | > 50.5 | –
Cc1c(O)c([N+](=O)[O-])cc2cc(C(=O)Nc3ccccc3F)c(=O)oc12 | 10.7 | – | > 10.7 | – | > 10.7 | –
Cc1ccc(CN2CCC(NC(=O)c3cc4cc([N+](=O)[O-])c(O)c(C)c4oc3=O)CC2)cc1 | > 276 | – | > 276 | – | > 276 | –
Cc1c(O)c([N+](=O)[O-])cc2cc(C(=O)NC3CCN(C(=O)c4ccc([N+](=O)[O-])cc4)CC3)c(=O)oc12 | > 251 | – | > 251 | – | > 251 | –
O=C(NC1CCN(Cc2ccc(Br)cc2)CC1)c1cc2cc([N+](=O)[O-])c(O)c(O)c2oc1=O | 112 | > 100 | > 112 | – | > 112 | 47.4

SMILES | CC50 (MT4) [µM] | IC50 [1] [µM] | EC50 [2] [µM] | inhibition [3] [%] | EC50 [4] [µM] | inhibition [5] [%]
O=C(NC1CCN(Cc2ccc([N+](=O)[O-])cc2)CC1)c1cc2cc([N+](=O)[O-])c(O)c(O)c2oc1=O | > 217 | – | > 101 | – | > 101 | –
O=C(NCc1ccc(F)cc1)c1cc2cc([N+](=O)[O-])c(O)c(O)c2oc1=O | 272 | > 100 | > 272 | – | > 272 | 48
Cc1c(O)c([N+](=O)[O-])cc2cc(C(=O)NC3CCN(Cc4ccc(Cl)cc4)CC3)c(=O)oc12 | > 264 | > 100 | 148 | – | 167 | 23.8
Cc1c(O)c([N+](=O)[O-])cc2cc(C(=O)NC3CCN(Cc4ccc(Br)cc4)CC3)c(=O)oc12 | 72.3 | – | > 72.3 | – | > 72.3 | –
O=C(NC1CCN(Cc2ccc(Cl)cc2)CC1)c1cc2cc([N+](=O)[O-])c(O)c(O)c2oc1=O | 21.7 | 8.4 | > 21.7 | 31.8 | > 21.7 | –
O=C(Nc1ccc(F)cc1F)c1cc2cc([N+](=O)[O-])c(O)c(O)c2oc1=O | > 330 | > 50 | > 330 | 12 | 237 | 78
O=C(NCc1ccc(F)cc1Cl)c1cc2cc([N+](=O)[O-])c(O)c(O)c2oc1=O | 266 | > 50 | > 266 | < 10 | 46.1 | 68.6
Cc1cccc(CN2CCC(NC(=O)c3cc4cc([N+](=O)[O-])c(O)c(C)c4oc3=O)CC2)c1 | 3.88 | > 50 | > 3.88 | < 10 | > 3.88 | 72.1
Cc1c(O)c([N+](=O)[O-])cc2cc(C(=O)NCc3ccccc3F)c(=O)oc12 | 45 | > 100 | > 45 | – | > 45 | 38.7
Cc1c(O)c([N+](=O)[O-])cc2cc(C(=O)NC3CCN(Cc4ccc(F)cc4)CC3)c(=O)oc12 | 42.6 | – | > 42.6 | – | > 42.6 | –
Cc1c(O)c([N+](=O)[O-])cc2cc(C(=O)NCc3cccc(F)c3)c(=O)oc12 | 47.5 | – | > 47.5 | – | > 47.5 | –
Cc1c(O)c([N+](=O)[O-])cc2cc(C(=O)Nc3cccc(F)c3)c(=O)oc12 | 12.5 | > 100 | > 12.5 | – | > 12.5 | 28.6
Cc1c(O)c([N+](=O)[O-])cc2cc(C(=O)NC3CCN(Cc4cccc(Cl)c4)CC3)c(=O)oc12 | 9.37 | – | – | – | > 9.38 | –
O=C(NCc1cccc(F)c1)c1cc2cc([N+](=O)[O-])c(O)c(O)c2oc1=O | 228 | – | > 228 | – | > 228 | –
N#Cc1ccc(CN2CCC(NC(=O)c3cc4cc([N+](=O)[O-])c(O)c(O)c4oc3=O)CC2)cc1 | > 269 | – | > 269 | – | 160 | –
Cc1c(O)c([N+](=O)[O-])cc2cc(C(=O)NC3CCN(Cc4ccccc4)CC3)c(=O)oc12 | 7.8 | – | > 7.8 | – | > 7.8 | –
Cc1c(O)c([N+](=O)[O-])cc2cc(C(=O)NC3CCN(C(=O)N(C)C)CC3)c(=O)oc12 | 19.9 | – | > 19.9 | – | > 19.9 | –
